Values joined by “and” are separate entries in the source; they are usually repeats but may differ in a detail not shown here. Equal values may be shown once.
System: Fibroblast
Experiment: Multiplex assay against human fibroblast
Assay type: toxicity, cell-based
Method in brief: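 Live cells carried four stains from seeding: Hoechst33342, BioTracker Green Microtubule Cytoskeleton Dye, MitoTracker Red and Annexin V Alexa Fluor 680. They were imaged on a CQ1 microscope at 37°C and 5% CO2 after compound addition. Using CellPathfinder machine-learning gating, cells were split into Hoechst high-intensity objects or normal cells, normal cells into healthy, pyknosed or fragmented nuclei, and pyknosed cells into mitotic or apoptotic; tubulin, mitochondrial-mass and membrane-permeability phenotypes are per cents of healthy-nucleus cells.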

[1] = 12 h, 1 µM, compound concentration 1 uM, replicate 1
[2] = 12 h, 1 µM, compound concentration 1 uM, replicate 2
[3] = 24 h, 1 µM, compound concentration 1 uM, replicate 1
[4] = 24 h, 1 µM, compound concentration 1 uM, replicate 2
[5] = 12 h, 10 µM, compound concentration 10 uM, replicate 1
[6] = 12 h, 10 µM, compound concentration 10 uM, replicate 2
[7] = 24 h, 10 µM, compound concentration 10 uM, replicate 1
[8] = 24 h, 10 µM, compound concentration 10 uM, replicate 2

## CN1CCN(Cc2cc(NC(=O)c3ccc4c(c3)CN(c3ccccc3)CC4)cc(C(F)(F)F)c2)CC1
[1]
  Population Apoptotic (%): 72% and 64%
  Population Fragmented Nuclei (%): 42% and 27%
  Population Healthy Nuclei (%): 43% and 53%
  Population Hoechst High Intensity Objects (%): 27% and 18%
  Population Membrane Permeable-Phenotype (%): 4% and 12%
  Population Mitochondria Different-Phenotype (%): 6% and 7%
  Population Mitotic Cells (%): 27% and 35%
  Population Normal (%): 72% and 81%
  Population Pyknosed Nuclei (%): 14% and 19%
  Population Tubulin-Different-Phenotype (%): 30% and 14%
  Total Cell Count: 315 and 180
[2]
  Population Apoptotic (%): 75% and 40%
  Population Fragmented Nuclei (%): 55% and 53%
  Population Healthy Nuclei (%): 37% and 39%
  Population Hoechst High Intensity Objects (%): 36% and 35%
  Population Mitochondria Different-Phenotype (%): 13% and 31%
  Population Mitotic Cells (%): 25% and 60%
  Population Normal (%): 63% and 64%
  Population Pyknosed Nuclei (%): 6%
  Total Cell Count: 92 and 114
[3]
  Population Apoptotic (%): 74% and 57%
  Population Fragmented Nuclei (%): 33% and 27%
  Population Healthy Nuclei (%): 52% and 58%
  Population Hoechst High Intensity Objects (%): 41% and 15%
  Population Membrane Permeable-Phenotype (%): 6% and 4%
  Population Mitochondria Different-Phenotype (%): 25% and 10%
  Population Mitotic Cells (%): 25% and 42%
  Population Normal (%): 58% and 84%
  Population Pyknosed Nuclei (%): 14% and 13%
  Total Cell Count: 365 and 178
[4]
  Population Apoptotic (%): 100% and 40%
  Population Fragmented Nuclei (%): 57% and 61%
  Population Healthy Nuclei (%): 33% and 32%
  Population Hoechst High Intensity Objects (%): 39% and 37%
  Population Membrane Permeable-Phenotype (%): 21% and 12%
  Population Mitochondria Different-Phenotype (%): 15% and 16%
  Population Normal (%): 60% and 62%
  Population Pyknosed Nuclei (%): 8% and 6%
  Population Tubulin-Different-Phenotype (%): 21% and 48%
  Total Cell Count: 93 and 124

## CNC(=O)Nc1ccc2c(c1)[C@@]1(CC2)OC(=O)N(CC(=O)N(Cc2ccc(F)cc2)[C@@H](C)C(F)(F)F)C1=O [A-486]
[1]
  Population Apoptotic (%): 68%
  Population Fragmented Nuclei (%): 21%
  Population Healthy Nuclei (%): 60%
  Population Hoechst High Intensity Objects (%): 9%
  Population Membrane Permeable-Phenotype (%): 31%
  Population Mitochondria Different-Phenotype (%): 4%
  Population Mitotic Cells (%): 31%
  Population Normal (%): 90%
  Population Pyknosed Nuclei (%): 18%
  Population Tubulin-Different-Phenotype (%): 55%
  Total Cell Count: 291
[2]
  Population Apoptotic (%): 75%
  Population Fragmented Nuclei (%): 57%
  Population Healthy Nuclei (%): 21%
  Population Hoechst High Intensity Objects (%): 34%
  Population Membrane Permeable-Phenotype (%): 41%
  Population Mitochondria Different-Phenotype (%): 8%
  Population Mitotic Cells (%): 25%
  Population Normal (%): 65%
  Population Pyknosed Nuclei (%): 21%
  Population Tubulin-Different-Phenotype (%): 91%
  Total Cell Count: 87
[5]
  Population Apoptotic (%): 55%
  Population Fragmented Nuclei (%): 24%
  Population Healthy Nuclei (%): 61%
  Population Hoechst High Intensity Objects (%): 14%
  Population Membrane Permeable-Phenotype (%): 7%
  Population Mitochondria Different-Phenotype (%): 5%
  Population Mitotic Cells (%): 45%
  Population Normal (%): 85%
  Population Pyknosed Nuclei (%): 14%
  Population Tubulin-Different-Phenotype (%): 7%
  Total Cell Count: 160
[6]
  Population Apoptotic (%): 33%
  Population Fragmented Nuclei (%): 57%
  Population Healthy Nuclei (%): 37%
  Population Hoechst High Intensity Objects (%): 29%
  Population Membrane Permeable-Phenotype (%): 15%
  Population Mitochondria Different-Phenotype (%): 10%
  Population Mitotic Cells (%): 66%
  Population Normal (%): 70%
  Population Pyknosed Nuclei (%): 5%
  Population Tubulin-Different-Phenotype (%): 45%
  Total Cell Count: 77
[3]
  Population Apoptotic (%): 56%
  Population Fragmented Nuclei (%): 23%
  Population Healthy Nuclei (%): 59%
  Population Hoechst High Intensity Objects (%): 14%
  Population Membrane Permeable-Phenotype (%): 17%
  Population Mitochondria Different-Phenotype (%): 6%
  Population Mitotic Cells (%): 43%
  Population Normal (%): 85%
  Population Pyknosed Nuclei (%): 17%
  Population Tubulin-Different-Phenotype (%): 46%
  Total Cell Count: 300
[4]
  Population Apoptotic (%): 71%
  Population Fragmented Nuclei (%): 63%
  Population Healthy Nuclei (%): 23%
  Population Hoechst High Intensity Objects (%): 33%
  Population Membrane Permeable-Phenotype (%): 50%
  Population Mitochondria Different-Phenotype (%): 16%
  Population Mitotic Cells (%): 28%
  Population Normal (%): 66%
  Population Pyknosed Nuclei (%): 13%
  Population Tubulin-Different-Phenotype (%): 66%
  Total Cell Count: 78
[7]
  Population Apoptotic (%): 60%
  Population Fragmented Nuclei (%): 30%
  Population Healthy Nuclei (%): 53%
  Population Hoechst High Intensity Objects (%): 14%
  Population Membrane Permeable-Phenotype (%): 12%
  Population Mitochondria Different-Phenotype (%): 1%
  Population Mitotic Cells (%): 39%
  Population Normal (%): 85%
  Population Pyknosed Nuclei (%): 15%
  Population Tubulin-Different-Phenotype (%): 8%
  Total Cell Count: 177
[8]
  Population Apoptotic (%): 100%
  Population Fragmented Nuclei (%): 56%
  Population Healthy Nuclei (%): 40%
  Population Hoechst High Intensity Objects (%): 38%
  Population Membrane Permeable-Phenotype (%): 25%
  Population Mitochondria Different-Phenotype (%): 0%
  Population Mitotic Cells (%): 0%
  Population Normal (%): 61%
  Population Pyknosed Nuclei (%): 4%
  Population Tubulin-Different-Phenotype (%): 10%
  Total Cell Count: 81

— ChEMBL document CHEMBL4689842, “EUbOPEN Chemogenomics Library wave 1” (2021)
